An excerpt weighted towards active compounds, which were near 4.7% of everything screened.
MrgX1 agonist – agonists of human MrgX1 receptor, primary screen, HEK293 cells, Fluo-4 calcium flux. Mas-related G-protein coupled receptor member X1 (Homo sapiens), Q96LB2. Fluo-4 calcium fluorescence, agonist mode; hits give high values. B-score at 10 µM. 310,000 tested, 0.44% active;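 active means calcium response B-score plate-corrected fluorescence ratio at least 3 library SD, with starting fluorescence B-score inside 5 SD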
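Test system: HEK293 cells stably expressing human MrgX1 receptor; amount: 15,000 cells per well; doses: compound delivered in addition one of three; times: overnight plating before 1 h dye loading; detection: Fluo-4 NW calcium-flux fluorescence, kinetic read; read-out basis: B-scored fluorescence response ratio; controls: positive and negative controls per plate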
MrgX1 PAM – positive allosteric modulators of MrgX1, primary screen, HEK293 cells, Fluo-4 calcium flux. FDSS; hits give high values. B-score at 10 µM. 310,000 tested, 0.63% active. AID 588675, 2011;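 active means plate-corrected calcium response at least 3 library SD above typical, normal starting fluorescence, not activating the receptor alone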;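 further: compound read alongside a low EC10 to EC30 dose of BAM8-22 agonist; peak minus trough fluorescence over baseline measured at the second addition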
RGS4 act – RGS4 potentiators or activators, primary screen, cell-based, HEK293 M3R inducible RGS4, calcium flux | carbachol calcium flux Fluo4; hits give low values | B-score at 10 µM | 310,000 tested, 0.92% active;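 active means B-score of the integrated calcium signal more than 4 SD below the library mean, with starting fluorescence not abnormally high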;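 further: negative B-score means reduced calcium response which marks RGS4 activation or potentiation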
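System: HEK293 FlpIn-TREx cells, stable M3R, doxycycline-inducible RGS4. Timing: overnight RGS4 induction, 30 min dye load 37 °C, 20 min compound RT. Also added: carbachol, ECmax concentration. Measured by: Fluo4 fluorescence kinetic imaging of calcium. Evaluation: integrated calcium ratio converted to B score.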
RGS4 inh – RGS4 inhibitors, primary screen, cell-based, HEK293 M3R inducible RGS4, calcium flux; 310,000 tested, 0.45% active; Fluo-4 calcium flux; hits give high values; triggered by carbachol at its EC20; Regulator of G-protein signaling 4 (Homo sapiens), P49798; AID 463165, 2010; B-score at 10 µM;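 active means B-score, a plate-corrected calcium signal, over three deviations above library mean, with baseline fluorescence within five deviations of library mean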;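 further: RGS4 expression induced by doxycycline in cells with stable M3 receptor; B-score is computed from the integrated fluorescence ratio over baseline after carbachol; higher B-score means a larger calcium signal and so more RGS4 inhibition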
Cl transport mod – KCC2 cotransporter modulators, thallium flux, primary screen, cell-based, HEK293 KCC2, FluoZin-2 fluorescence, MLSMR; Solute carrier family 12 member 5 (Homo sapiens), Q9H2X9; KCC2 cells, thallium flux FluoZin-2 fluorescence; B-score of Tl+ flux slope (higher = more flux/activation; lower = inhibition) at 10 µM; 190,000 tested, 2.2% active;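 active means thallium flux slope and its plate-corrected score both differing from the plate sample mean at a set confidence after two filtering rounds, in either direction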;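 further: slope of fluorescence scaled to starting intensity during 10 to 20 s after thallium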
Target sequence (Q9H2X9 whole entry, looked up): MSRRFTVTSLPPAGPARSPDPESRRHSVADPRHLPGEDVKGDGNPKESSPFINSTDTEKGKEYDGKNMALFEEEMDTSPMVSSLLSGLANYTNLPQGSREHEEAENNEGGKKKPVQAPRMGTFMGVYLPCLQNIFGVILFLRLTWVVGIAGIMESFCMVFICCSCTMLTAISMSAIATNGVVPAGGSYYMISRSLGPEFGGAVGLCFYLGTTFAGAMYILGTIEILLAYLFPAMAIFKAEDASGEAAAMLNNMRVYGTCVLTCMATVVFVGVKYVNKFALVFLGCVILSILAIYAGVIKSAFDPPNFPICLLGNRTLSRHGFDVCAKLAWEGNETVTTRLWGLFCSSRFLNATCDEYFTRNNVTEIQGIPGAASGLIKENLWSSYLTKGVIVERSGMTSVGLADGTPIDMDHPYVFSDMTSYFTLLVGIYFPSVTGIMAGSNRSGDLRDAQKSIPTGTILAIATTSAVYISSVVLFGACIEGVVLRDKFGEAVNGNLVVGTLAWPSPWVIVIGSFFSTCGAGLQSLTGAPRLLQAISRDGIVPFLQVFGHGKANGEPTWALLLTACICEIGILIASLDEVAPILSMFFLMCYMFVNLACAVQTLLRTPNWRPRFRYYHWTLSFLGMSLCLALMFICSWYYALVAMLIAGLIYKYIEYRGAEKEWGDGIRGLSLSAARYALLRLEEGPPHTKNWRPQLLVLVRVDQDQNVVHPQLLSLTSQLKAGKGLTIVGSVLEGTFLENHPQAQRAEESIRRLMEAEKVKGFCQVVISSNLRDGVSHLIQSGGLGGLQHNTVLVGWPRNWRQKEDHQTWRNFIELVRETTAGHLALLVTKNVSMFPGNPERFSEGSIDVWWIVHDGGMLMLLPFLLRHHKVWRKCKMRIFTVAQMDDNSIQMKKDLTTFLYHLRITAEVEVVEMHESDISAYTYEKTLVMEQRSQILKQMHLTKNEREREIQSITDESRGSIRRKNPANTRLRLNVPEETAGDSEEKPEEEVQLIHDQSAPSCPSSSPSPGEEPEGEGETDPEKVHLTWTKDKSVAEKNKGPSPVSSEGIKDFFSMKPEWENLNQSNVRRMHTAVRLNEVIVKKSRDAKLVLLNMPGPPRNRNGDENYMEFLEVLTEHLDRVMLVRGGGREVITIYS
MrgX1 antag – antagonists of human MrgX1 receptor, primary screen, HEK293 cells, Fluo-4 calcium flux; Mas-related G-protein coupled receptor member X1 (Homo sapiens), Q96LB2; BAM8-22 antagonism; hits give low values; B-score at 10 µM; 310,000 tested, 1.3% active; AID 588676, 2011;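 active means calcium-response B-score plate-corrected more than 3 library SD below zero, starting fluorescence within 5 deviations, no agonist response on first addition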;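 further: peak minus trough fluorescence over baseline after final BAM8-22 challenge near maximal dose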
MrgX1 antag conf – MrgX1 receptor antagonists, duplicate retest, confirmation, HEK293 cells, Fluo-4 calcium flux. shares compounds with MrgX1 antag. BAM8-22 calcium flux; hits give low values. remaining BAM8-22 calcium response % of control (hits give low values), % at 10 µM. 2,300 tested, 19% active. AID 602420, 2012;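 active means remaining agonist calcium response no higher than 100% minus 3 SD of agonist-only control wells, with starting fluorescence near control levels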;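 further: agonist BAM8-22 given at a near maximal EC90 to ECmax level; peak minus minimum fluorescence divided by baseline after agonist addition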
HEK293 Ca flux – nonspecific calcium signal in parental HEK293, confirmation, counter-screen for MrgX1 antagonist project, parental HEK293 cells, Fluo-4 calcium flux; Fluo-4 calcium fluorescence, FDSS; fluorescence ratio F(max-min)/F0 at 10 µM; shares compounds with MrgX1 antag; 4,000 tested, 2% active;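 active means duplicate-averaged calcium fluorescence ratio at least three times the standard deviation of buffer wells, a nonspecific response in parental cells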
HEK293 Ca counter – calcium response in parental HEK293 cells, primary screen, counter-screen for MrgX1 allosteric activator project, cell-based, Fluo-4 calcium flux, duplicate. shares compounds with MrgX1 antag. Fluo-4 fluorescence ratio; hits give high values. fluorescence ratio F(max-min)/F0 at 10 µM. 4,000 tested, 0.4% active;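 active means calcium fluorescence ratio, averaged over duplicates, at least 3 SD of the buffer-well ratio, meaning a nonspecific response in receptor-free cells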;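 further: untransfected parental HEK293 lacking MrgX1 used as counterscreen for MrgX1 allosteric activators; fluorescence change taken during the second addition on a kinetic imager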
HEK293 Ca cntr2 – calcium response in parental HEK293 cells, primary screen, counter-screen for MrgX1 agonist project, cell-based, Fluo-4 calcium flux, duplicate, agonist mode; shares compounds with MrgX1 antag; Fluo-4 calcium fluorescence (FDSS); hits give high values; fluorescence ratio F(max-min)/F0 at 10 µM; 4,000 tested, 8.7% active; AID 624115, 2012;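 active means calcium fluorescence ratio at least three times the spread of buffer wells, meaning a non-specific response in parental cells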
* = called active by the depositor; i = inactive; . = no result shown.

SMILES | MrgX1 agonist | MrgX1 PAM | RGS4 act | RGS4 inh | Cl transport mod | MrgX1 antag | MrgX1 antag conf | HEK293 Ca flux | HEK293 Ca counter | HEK293 Ca cntr2
Clc1ccccc1OCc1nnc(-c2ccccc2Br)o1 | i | i | i | i | -2.8 | i | . | . | . | .
Cc1ccc(CN2CCN(Cc3ccc(C)s3)CC2CCO)cc1 (centres undefined) | i | i | i | i | . | -5.1* | i | i | i | i
CC(=O)c1ccc(N2CCN(CC(=O)Nc3ccc4c(c3)OCCO4)CC2)cc1 | i | i | i | i | . | i | . | . | . | .
COc1ccc(O)c(/C=N/NC(=O)CN2CCS(=O)(=O)CC2)c1 | i | i | i | i | . | i | . | . | . | .
Oc1c(/C=N/c2ccccn2)sc2ccccc12 | i | i | i | i | 0.19 | -6.7* | 69%* | i | i | i
COC(=O)c1ccc(N2CCN(C)CC2)c(NC(=O)c2ccc(Br)o2)c1 | i | i | i | i | . | i | . | . | . | .
CCN1C(=O)[C@@H]2[C@@H](c3ccc(-c4ccc(F)cc4)cc3)N3CCCC[C@@]3(C(=O)OC)[C@@H]2C1=O | i | i | i | i | . | i | . | . | . | .
Cc1cc(C)cc(N2C(=O)C3CC=CCC3C2=O)c1 (centres undefined) | i | i | i | i | 0.4 | -5.2* | i | i | i | i
COc1ccc(/C=C(\NC(=O)c2cccs2)C(=O)NN)cc1OC | i | i | i | i | . | i | . | . | . | .
O=C(NCCO)c1ccc2[nH]c3c(c2c1)CCCC3 | i | i | i | i | . | -6.5* | i | i | i | i
O=C(NCc1ccc(F)cc1)c1cc(-c2ccncc2)nc2ccccc12 | i | i | i | i | . | i | . | . | . | .
CCOC(=O)c1sc(NC(=S)NC(=O)c2cccc(Cl)c2)c(C(=O)OCC)c1C | i | i | i | i | 1.6 | -4.9* | i | i | i | i
Cc1[nH]c(=O)nc(SCc2ccc(Cl)c(Cl)c2)c1C#N | i | i | i | i | . | -7* | i | i | i | i
CS(=O)(=O)c1nc(S(=O)(=O)c2ccc(Cl)cc2)c(NCCCn2ccnc2)s1 | i | i | i | i | . | i | . | . | . | .
CCCNC(=O)c1cccc(NC(=O)C(C)C)c1 | i | i | i | i | 1.2 | -7.3* | i | i | i | 48*

From PubChem
